Screens: PubChem, The Scripps Research Institute Molecular Screening Center
Hits are enriched below; roughly 3.3% of the tested compounds scored in any of these assays.
UHRF1 binding = human UHRF1 methylated DNA binding inhibitors | inhibition, % at 4.4 µM | Q96T88 | UHRF1 binding to methylated oligo, TR-FRET | actives 0.75% (n = 370,000); in the data active = inhibition above about 21%;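 also: UHRF1 SRA domain binding a hemimethylated CpG hairpin DNA probe; 0% = median of test compound wells and 100% = reference inhibitor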
Target sequence (Q96T88 whole entry, looked up, the tested form may be a part): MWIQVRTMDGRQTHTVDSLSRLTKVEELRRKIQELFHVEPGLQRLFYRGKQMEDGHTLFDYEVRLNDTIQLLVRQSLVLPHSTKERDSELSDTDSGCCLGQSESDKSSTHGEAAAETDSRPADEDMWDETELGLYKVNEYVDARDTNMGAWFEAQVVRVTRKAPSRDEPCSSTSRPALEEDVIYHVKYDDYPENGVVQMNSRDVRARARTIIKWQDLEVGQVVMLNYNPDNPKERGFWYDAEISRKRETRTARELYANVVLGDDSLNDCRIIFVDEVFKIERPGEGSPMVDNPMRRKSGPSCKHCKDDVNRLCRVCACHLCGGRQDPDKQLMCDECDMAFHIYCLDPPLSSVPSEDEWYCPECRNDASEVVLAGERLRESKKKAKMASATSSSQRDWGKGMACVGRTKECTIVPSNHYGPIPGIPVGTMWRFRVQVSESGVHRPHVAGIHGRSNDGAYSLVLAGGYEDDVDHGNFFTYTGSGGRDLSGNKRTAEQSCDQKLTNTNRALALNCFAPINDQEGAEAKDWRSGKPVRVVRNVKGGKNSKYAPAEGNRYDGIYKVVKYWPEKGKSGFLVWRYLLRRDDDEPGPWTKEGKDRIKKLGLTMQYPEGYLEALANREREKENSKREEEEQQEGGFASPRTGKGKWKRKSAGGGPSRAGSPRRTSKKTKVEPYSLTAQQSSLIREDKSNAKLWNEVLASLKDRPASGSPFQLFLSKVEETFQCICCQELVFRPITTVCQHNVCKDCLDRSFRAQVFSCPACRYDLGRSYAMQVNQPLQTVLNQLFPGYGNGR
LEDGF integ inh = blocks HIV-1 LEDGF/p75-dependent DNA integration; inhibition, % at 3.7 µM; TR-FRET IN-LEDGF/p75 DNA integration, Eu/Cy5; actives 0.64% (n = 370,000);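 active = inhibition above the screen-wide mean plus 3 SD, cut at about 13% in these data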;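 also: signal is the Cy5 over europium emission ratio at 671 and 618 nm; 0% = plate median of compound wells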
PRMT1 inh = inhibitors of human PRMT1; Q99873; recombinant PRMT1, activity-based probe fluorescence polarization; inhibition, % at 2.79 µM; actives 1.3% (n = 370,000); AID 652257;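 active = inhibition above about 21% made by adding two undisclosed values, limit read from the data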
TDP2 absorb = TDP2 (human) inhibition, absorbance primary screen; recombinant TDP2, T5PNP hydrolysis, p-nitrophenol absorbance 415 nm; actives 0.34% (n = 370,000); inhibition, % at 12.8 µM; O95551;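 active = inhibition above the mean of all tested compounds plus 3 SD, set per campaign, cut at about 25% in these data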;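 also: 0% = DMSO with enzyme and 100% = buffer with substrate but no TDP2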
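Test system: human TDP2 enzyme; Input: 120 nM TDP2 per well; Buffer or medium: Mg2+-containing Tris-HCl buffer, pH 7.5; Reagent: 5 mM T5PNP; Dosing: 12.8 µM single point, 1% DMSO; Incubation: reaction 2 h, 37 °C; Detection: p-Nitrophenol epi absorbance; Read-out: % inhibition relative to enzyme-containing and enzyme-free wells; Replicates: single well per compound.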
SIAE inh = blocks human sialic acid acetylesterase | SIAE FP-Rh probe binding, fluorescence polarization | actives 0.69% (n = 370,000) | inhibition, % at 9.66 µM | Q9HAT2;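 active = inhibition above a cutoff: mean of compounds within the control limits plus 3 SD of those, cut at about 17% in these data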;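 also: 0% = plate median of compound wells and 100% = probe without SIAE protein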
MBD2 inh = inhibitors of human MBD2 binding to methylated oligonucleotide; TR-FRET; Q9UBB5; actives 0.31% (n = 370,000); inhibition, % at 4.4 µM; in the data active = inhibition above about 13%
SIAE confirm = confirmation of human SIAE inhibitors; SIAE FP-Rh activity-based probe, fluorescence polarization; inhibition, % at 9.66 µM; AID 1117263; shares compounds with SIAE inh; actives 13% (n = 2,300);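 active = mean inhibition of the replicates above the hit cutoff set in the primary screen, cut at about 17% in these data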;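 also: 0% = SIAE with DMSO and probe and 100% = probe without SIAE; inhibitors lower polarization as more probe stays unbound to SIAE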
Starred values were filed as active, the others as inactive; . = no result shown.

SMILES	UHRF1 binding	LEDGF integ inh	PRMT1 inh	TDP2 absorb	SIAE inh	MBD2 inh	SIAE confirm
Cc1ccc(C(=O)O)cc1NC(=O)CSc1nnc(-c2ccccc2F)n1C1CCCCC1	0.9	-2.4	2.9	-3.0	18.7*	0.6	2.4
COc1ccc(Br)cc1C1CC(=O)N2CN(C)CSC2=C1C#N (stereo not drawn)	-6.2	2.8	17.4	-0.9	-5.1	-3.5	.
CC[C@H](CCCc1ccc(F)cc1)CN(Cc1ccc(OC)cc1)S(=O)(=O)c1ccc(C)cc1	-1.4	-1.5	0.5	-0.1	-0.2	3.6	.
Cc1ccc(-c2cccc3[nH]cc(C)c23)s1	-0.8	1.4	-0.7	-1.6	13.8	-1.2	.
CCN1CCCCC(NC(=O)c2ccc(F)c(F)c2)C1=O (stereo not drawn)	0.2	2.1	-2.4	-9.7	10.8	-3.5	.
CCC(C)N1C(=O)CN(C2CCCCCC2)C(=O)C1c1ccccc1F (stereo not drawn)	-0.8	-1.4	-1.3	2.1	19.3*	-5.8	-1.3
Cc1ccc(C)c(NC(=S)NCc2ccc3c(c2)OCO3)c1	-0.9	0.9	-0.5	0.9	18.0*	-0.9	-2.4
COc1ccc2[nH]c(C)c(CCNC(=S)Nc3cccc(C)c3C)c2c1	-0.2	-5.0	3.3	4.0	17.7*	-1.4	0.1
COC(=O)c1cnn(-c2ccc(F)cc2F)c1/C=N/NC(=S)Nc1ccccc1	2.0	-1.3	5.9	-0.6	-1.4	-3.4	.
O=C(O)CSc1nnc(Nc2ccccc2)n1-c1ccccc1	4.8	-0.5	-3.1	2.0	18.2*	2.8	3.1
O=C1N(c2ccccc2)CC2CC(c3ccccc3)N3CCCC123 (stereo not drawn)	-0.2	-2.9	2.9	2.6	-1.1	-3.1	.
COC(=O)C1=NN(C(=O)c2cccc(Cl)c2)C(O)(C(C)(C)C)C1 (stereo not drawn)	-2.9	-2.2	0.2	-11.3	24.2*	-2.3	0.4
Cc1ccc(-c2cc(=O)c3cc(F)ccc3[nH]2)cc1	-0.2	2.5	-3.7	1.8	-4.1	-7.1	.
CC(C(=O)N(C)C1CCS(=O)(=O)C1)N1C(=O)/C(=C/c2cccs2)SC1=S (stereo not drawn)	6.0	0.4	-1.8	9.9	1.4	-2.2	.
CC1CCN(C(=O)CSc2nnc(CNC(=O)c3ccco3)o2)CC1	-1.2	-0.8	-1.3	9.9	22.1*	-1.9	0.6
COc1cccc(CNc2nccs2)c1O	-1.3	-1.1	0.0	15.9	17.8*	1.4	1.4
CCNC(=O)NC(=O)C(C)Sc1nnc(COc2ccccc2Cl)o1 (stereo not drawn)	-0.3	1.4	-0.5	0.2	28.7*	-4.2	0.8
CN1C2=N[C@H](c3ccccc3Br)CC(=O)N2/C(=C\c2ccccc2)[C@@H]1c1ccccc1	1.2	3.4	-2.9	-8.4	-3.4	0.5	.
CCOC(=O)c1ccc(N2CSC3=C(C#N)C(c4ccc(OC)cc4OC)CC(=O)N3C2)cc1 (stereo not drawn)	-0.8	0.5	9.4	8.1	2.7	-3.5	.
Oc1ccccc1Nc1nc(NCc2ccccc2)c2ccccc2n1	-2.4	-8.6	-2.9	-4.9	20.7*	-0.5	6.2
CCOC(=O)[C@@]12CN(C(=O)OC(C)(C)C)CC=C1N(Cc1ccc(OC)cc1)C(=O)[C@H]2CC(=O)N1CCN(C(=O)C2CC2)CC1	-1.4	7.5	-2.7	1.9	-1.5	-5.8	.
N#CCc1c(C#N)c(N)nc(N2CCN(S(=O)(=O)c3ccccc3)CC2)c1C#N	-2.6	-2.8	13.7	-5.0	-5.9	2.1	.
CC(=O)Nc1c(-c2ccc(C(F)(F)F)cc2)nc2ncccn12	-2.5	8.1	-3.1	-5.7	2.2	-5.0	.
c1ccc2c(c1)CCN(C1=Nc3cccc4cccc1c34)C2	-9.8	4.8	1.3	1.7	30.1*	-3.7	1.1
COc1ccccc1-c1nnc(SCC#CCOC(=O)c2ccc(F)cc2)o1	2.3	-1.6	7.6	-11.5	-6.3	0.2	.
SMILES	UHRF1 binding	LEDGF integ inh	PRMT1 inh	TDP2 absorb	SIAE inh	MBD2 inh	SIAE confirm
Fc1ccccc1-c1ccc(/C=N/Nc2nc3ccccc3[nH]2)o1	-1.9	10.8	1.6	-7.8	34.5*	-3.5	34.5*
Cc1ccc(Nc2nnc(SCC(=O)Nc3ccccc3[N+](=O)[O-])s2)cc1	-1.9	3.6	0.2	12.2	24.9*	0.1	-0.5
Cc1ccc(NC(=O)C2CCCN2S(=O)(=O)c2cccnc2)c(C)c1 (stereo not drawn)	1.8	-1.9	3.3	-5.0	2.2	4.7	.
COc1ccc(C(C)(C)C)cc1NC(=O)CCCn1c(=O)oc2ccccc21	-1.4	-0.6	-1.0	-7.2	75.8*	0.0	0.7
Cn1ncc(Br)c1N1C(=O)CCC1=O	2.5	4.8	-4.4	0.1	19.8*	-4.9	1.9
CC1CCC2(CC1)CCN(CCCOC(=O)Nc1ccc3c(c1)OCO3)C2=O (stereo not drawn)	0.7	5.6	-4.6	4.2	1.0	1.6	.
Cc1cc(-c2n[nH]c(=S)n2N=Cc2ccc(OCc3ccccc3)cc2)n[nH]1	-2.1	1.6	4.0	3.2	13.8	-3.5	.
CC(C)CNC(=O)C1Nc2ccccc2C2C=CCC12 (stereo not drawn)	-7.8	1.9	15.0	-1.8	19.7*	2.1	5.1
CS(=O)(=O)N(CC(=O)N1CCN(Cc2ccccc2)CC1)c1ccccc1Br	-0.5	-2.1	0.7	7.5	19.1*	4.9	5.5
Cc1noc(C)c1COc1ccccc1C(=O)NC(C)CCc1ccccc1 (stereo not drawn)	4.8	0.3	4.3	-1.6	4.0	0.9	.
COc1ccc(N2CCN(C(=O)CN(c3ccccc3)S(C)(=O)=O)CC2)cc1	2.2	3.6	2.1	-1.4	19.9*	4.4	3.5
CCN(CCO)C(=O)c1ccc2nc(Cc3ccc(OC)cc3)oc2c1	-1.3	2.3	-1.0	3.9	24.0*	-3.7	-1.6
CCC(CC)C(=O)N(C)c1c(C)nc2c(OCc3ccc(C(F)(F)F)cc3)cccn12	-0.6	-1.1	-0.7	3.0	-5.1	1.2	.
O=c1cc(Nc2cccc(Br)c2)[nH]c(=O)[nH]1	0.2	1.4	0.9	8.4	3.6	-2.9	.
C=CCN(CC#Cc1ccccc1)CC1CC1	-1.5	-0.5	-0.9	7.0	4.5	1.4	.
O=C(Nc1ccc(N2CCCC2)cc1)c1cccc(F)c1	6.1	-0.8	4.2	-11.3	17.6*	1.5	-0.8
COc1ccc(NC(=O)c2cccc(N3C(=O)c4ccc(C(=O)Nc5ccc(OC)c(O)c5)cc4C3=O)c2)cc1O	5.9	-2.5	2.6	-16.3	23.1*	-1.7	4.8
COc1ccc(C(=O)C[n+]2ccccc2/C=N/O)cc1	-1.6	1.6	-3.4	14.4	18.2*	3.9	6.1
